# Assay results pooled from the literature.
# Each line is one published result; the experiments were not run side by side.
# BRD4 BD1: Bromodomain-containing protein 4, BD1 (BRD4, Homo sapiens, UniProt O60885)
# BRD4 BD2: Bromodomain-containing protein 4, BD2 (BRD4, Homo sapiens, UniProt O60885)
SMILES,target,effect on,method,concentration,endpoint,value
CC(C)(C)c1cc(NC(=O)Nc2ccc(-c3cn4c(n3)sc3cc(OCCN5CCOCC5)ccc34)cc2)no1,BRD4 BD1,thermal stability,DSF,100 µM,ΔTm,< 1 °C
NS(=O)(=O)c1ccc(Nc2nc(-c3ccc(F)cc3)c3ccccc3n2)cc1,BRD4 BD2,binding,competition with immobilised ligand,1 µM,remaining binding,4%
COc1cc(C(=O)N2CCC(N3CCN(C)CC3)CC2)ccc1Nc1ncc2c(n1)N(C)c1ccccc1C(=O)N2C,BRD4 BD1,thermal stability,DSF,10 µM,ΔTm,2.1 °C
CC(C)[C@@H]1NC(=O)[C@@H]2CCCN2C(=O)[C@H](Cc2ccccc2)NC(=O)CSC[C@@H](C(=O)N[C@@H](Cc2ccc(O)cc2)C(N)=O)NC(=O)[C@H](Cc2c[nH]c3ccccc23)NC(=O)[C@H](CCCCN)NC(=O)[C@H](Cc2ccccc2)N(C)C(=O)[C@H](Cc2ccccc2)NC1=O,BRD4 BD1,thermal stability,DSF,100 µM,ΔTm,-0.52 °C
C[S+]([O-])c1ccc(-c2nc(-c3ccncc3)c(-c3ccc(F)cc3)[nH]2)cc1 (stereo not drawn),BRD4 BD1,thermal stability,DSF,10 µM,ΔTm,1.32 °C
Cc1cc2c(NC(=O)c3cccc(C(=O)O)c3)cccc2nn1,BRD4 BD1,thermal stability,DSF,100 µM,ΔTm,1.4 °C
CN(C)CCN1CCN(c2nc(NCc3cccc(Cl)c3)c3cc(-c4ccc(=O)n(C)c4)ccc3n2)CC1,BRD4 BD2,thermal stability,DSF,250 µM,ΔTm,11 °C
Cc1cnc(Nc2ccc(OCCN3CCCC3)cc2)nc1Nc1cccc(S(=O)(=O)NC(C)(C)C)c1,BRD4 BD1,thermal stability,DSF,10 µM,ΔTm,3.8 °C
Cn1cc(C(=O)Nc2cccc(C(=O)O)c2)ccc1=O,BRD4 BD1,thermal stability,DSF,100 µM,ΔTm,0.9 °C
